{"source": "paper PMC9217999", "about": "(Targeted Oncology, 2022)", "test": "Safety and tolerability in iMATRIX-cobi Phase I/II study", "format": "in vivo, human", "in_short": "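Patients aged 6 months to <30 years with relapsed/refractory solid tumors with MAPK pathway involvement. Oral test compound (20-mg tablet or suspension, with/without food) on Days 1–21 of 28-day cycles. Cumulative weekly weight-based dose rounded to 20 mg, capped at 60 mg/day. Rolling 6 escalation in cohorts of 3–6. Eye exams including OCT at baseline, cycle 1 Days 8/15, and each later cycle Day 1. All dosed patients evaluated.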", "key": {"[1]": {"conditions": "Dose escalation tablet (n = 18)"}}, "data": [{"smiles": "O=C(c1ccc(F)c(F)c1Nc1ccc(I)cc1F)N1CC(O)([C@@H]2CCCCN2)C1", "note": "[cobimetinib]", "values": [{"measurement": "Treatment-related AE: Encephalopathy, G3", "setting": "[1]", "result": "1 (6) n (%)"}, {"measurement": "Treatment-related AE: Encephalopathy, G4", "setting": "[1]", "result": "0 n (%)"}, {"measurement": "Treatment-related AE: Erythema, G1", "setting": "[1]", "result": "2 (11) n (%)"}, {"measurement": "Treatment-related AE: Erythema, G2", "setting": "[1]", "result": "0 n (%)"}, {"measurement": "Treatment-related AE: Erythema, G3", "setting": "[1]", "result": "0 n (%)"}, {"measurement": "Treatment-related AE: Erythema, G4", "setting": "[1]", "result": "0 n (%)"}, {"measurement": "Treatment-related AE: Fatigue, G1", "setting": "[1]", "result": "2 (11) n (%)"}, {"measurement": "Treatment-related AE: Fatigue, G2", "setting": "[1]", "result": "0 n (%)"}, {"measurement": "Treatment-related AE: Fatigue, G3", "setting": "[1]", "result": "0 n (%)"}, {"measurement": "Treatment-related AE: Fatigue, G4", "setting": "[1]", "result": "0 n (%)"}, {"measurement": "Treatment-related AE: Headache, G1", "setting": "[1]", "result": "1 (6) n (%)"}, {"measurement": "Treatment-related AE: Headache, G2", "setting": "[1]", "result": "0 n (%)"}, {"measurement": "Treatment-related AE: Headache, G3", "setting": "[1]", "result": "1 (6) n (%)"}, {"measurement": "Treatment-related AE: Headache, G4", "setting": "[1]", "result": "0 n (%)"}, {"measurement": "Treatment-related AE: Nausea, G1", "setting": "[1]", "result": "3 (17) n (%)"}, {"measurement": "Treatment-related AE: Nausea, G2", "setting": "[1]", "result": "0 n (%)"}, {"measurement": "Treatment-related AE: Nausea, G3", "setting": "[1]", "result": "0 n (%)"}, {"measurement": "Treatment-related AE: Nausea, G4", "setting": "[1]", "result": "0 n (%)"}, {"measurement": "Treatment-related AE: Paronychia, G1", "setting": "[1]", "result": "0 n (%)"}, {"measurement": "Treatment-related AE: Paronychia, G2", "setting": "[1]", "result": "0 n (%)"}, {"measurement": "Treatment-related AE: Paronychia, G3", "setting": "[1]", "result": "0 n (%)"}, {"measurement": "Treatment-related AE: Paronychia, G4", "setting": "[1]", "result": "0 n (%)"}, {"measurement": "Treatment-related AE: Rash, G1", "setting": "[1]", "result": "3 (17) n (%)"}, {"measurement": "Treatment-related AE: Rash, G2", "setting": "[1]", "result": "0 n (%)"}, {"measurement": "Treatment-related AE: Rash, G3", "setting": "[1]", "result": "0 n (%)"}, {"measurement": "Treatment-related AE: Rash, G4", "setting": "[1]", "result": "0 n (%)"}, {"measurement": "Treatment-related AE: Transaminases increased, G1", "setting": "[1]", "result": "0 n (%)"}, {"measurement": "Treatment-related AE: Transaminases increased, G2", "setting": "[1]", "result": "0 n (%)"}, {"measurement": "Treatment-related AE: Transaminases increased, G3", "setting": "[1]", "result": "0 n (%)"}, {"measurement": "Treatment-related AE: Transaminases increased, G4", "setting": "[1]", "result": "0 n (%)"}, {"measurement": "Treatment-related AE: Vomiting, G1", "setting": "[1]", "result": "1 (6) n (%)"}, {"measurement": "Treatment-related AE: Vomiting, G2", "setting": "[1]", "result": "2 (11) n (%)"}, {"measurement": "Treatment-related AE: Vomiting, G3", "setting": "[1]", "result": "0 n (%)"}, {"measurement": "Treatment-related AE: Vomiting, G4", "setting": "[1]", "result": "0 n (%)"}, {"measurement": "Treatment-related AE: Weight increased, G1", "setting": "[1]", "result": "0 n (%)"}, {"measurement": "Treatment-related AE: Weight increased, G2", "setting": "[1]", "result": "0 n (%)"}, {"measurement": "Treatment-related AE: Weight increased, G3", "setting": "[1]", "result": "1 (6) n (%)"}, {"measurement": "Treatment-related AE: Weight increased, G4", "setting": "[1]", "result": "0 n (%)"}, {"measurement": "Any treatment-related AE, G1", "setting": "Dose expansion (n = 12)", "result": "3 (25) n (%)"}, {"measurement": "Any treatment-related AE, G2", "setting": "Dose expansion (n = 12)", "result": "3 (25) n (%)"}, {"measurement": "Any treatment-related AE, G3", "setting": "Dose expansion (n = 12)", "result": "3 (25) n (%)"}, {"measurement": "Any treatment-related AE, G4", "setting": "Dose expansion (n = 12)", "result": "2 (17) n (%)"}, {"measurement": "Treatment-related AE: ALT increased, G1", "setting": "Dose expansion (n = 12)", "result": "1 (8) n (%)"}, {"measurement": "Treatment-related AE: ALT increased, G2", "setting": "Dose expansion (n = 12)", "result": "0 n (%)"}, {"measurement": "Treatment-related AE: ALT increased, G3", "setting": "Dose expansion (n = 12)", "result": "0 n (%)"}, {"measurement": "Treatment-related AE: ALT increased, G4", "setting": "Dose expansion (n = 12)", "result": "0 n (%)"}, {"measurement": "Treatment-related AE: AST increased, G1", "setting": "Dose expansion (n = 12)", "result": "1 (8) n (%)"}, {"measurement": "Treatment-related AE: AST increased, G2", "setting": "Dose expansion (n = 12)", "result": "0 n (%)"}, {"measurement": "Treatment-related AE: AST increased, G3", "setting": "Dose expansion (n = 12)", "result": "1 (8) n (%)"}, {"measurement": "Treatment-related AE: AST increased, G4", "setting": "Dose expansion (n = 12)", "result": "0 n (%)"}, {"measurement": "Treatment-related AE: Abdominal pain, G1", "setting": "Dose expansion (n = 12)", "result": "3 (25) n (%)"}, {"measurement": "Treatment-related AE: Abdominal pain, G2", "setting": "Dose expansion (n = 12)", "result": "0 n (%)"}, {"measurement": "Treatment-related AE: Abdominal pain, G3", "setting": "Dose expansion (n = 12)", "result": "0 n (%)"}, {"measurement": "Treatment-related AE: Abdominal pain, G4", "setting": "Dose expansion (n = 12)", "result": "0 n (%)"}, {"measurement": "Treatment-related AE: Anemia, G1", "setting": "Dose expansion (n = 12)", "result": "1 (8) n (%)"}, {"measurement": "Treatment-related AE: Anemia, G2", "setting": "Dose expansion (n = 12)", "result": "0 n (%)"}, {"measurement": "Treatment-related AE: Anemia, G3", "setting": "Dose expansion (n = 12)", "result": "1 (8) n (%)"}, {"measurement": "Treatment-related AE: Anemia, G4", "setting": "Dose expansion (n = 12)", "result": "0 n (%)"}, {"measurement": "Treatment-related AE: Asthenia, G1", "setting": "Dose expansion (n = 12)", "result": "0 n (%)"}, {"measurement": "Treatment-related AE: Asthenia, G2", "setting": "Dose expansion (n = 12)", "result": "0 n (%)"}, {"measurement": "Treatment-related AE: Asthenia, G3", "setting": "Dose expansion (n = 12)", "result": "1 (8) n (%)"}, {"measurement": "Treatment-related AE: Asthenia, G4", "setting": "Dose expansion (n = 12)", "result": "0 n (%)"}, {"measurement": "Treatment-related AE: Blood CPK increased, G1", "setting": "Dose expansion (n = 12)", "result": "0 n (%)"}, {"measurement": "Treatment-related AE: Blood CPK increased, G2", "setting": "Dose expansion (n = 12)", "result": "0 n (%)"}, {"measurement": "Treatment-related AE: Blood CPK increased, G3", "setting": "Dose expansion (n = 12)", "result": "1 (8) n (%)"}, {"measurement": "Treatment-related AE: Blood CPK increased, G4", "setting": "Dose expansion (n = 12)", "result": "1 (8) n (%)"}, {"measurement": "Treatment-related AE: Chorioretinopathy, G1", "setting": "Dose expansion (n = 12)", "result": "0 n (%)"}, {"measurement": "Treatment-related AE: Chorioretinopathy, G2", "setting": "Dose expansion (n = 12)", "result": "0 n (%)"}, {"measurement": "Treatment-related AE: Chorioretinopathy, G3", "setting": "Dose expansion (n = 12)", "result": "0 n (%)"}, {"measurement": "Treatment-related AE: Chorioretinopathy, G4", "setting": "Dose expansion (n = 12)", "result": "0 n (%)"}, {"measurement": "Treatment-related AE: Constipation, G1", "setting": "Dose expansion (n = 12)", "result": "0 n (%)"}, {"measurement": "Treatment-related AE: Constipation, G2", "setting": "Dose expansion (n = 12)", "result": "0 n (%)"}, {"measurement": "Treatment-related AE: Constipation, G3", "setting": "Dose expansion (n = 12)", "result": "0 n (%)"}, {"measurement": "Treatment-related AE: Constipation, G4", "setting": "Dose expansion (n = 12)", "result": "0 n (%)"}]}]}
